Source: ChEMBL document CHEMBL5678818, “Discovery of potent SOS1 inhibitors that block RAS activation via disruption of the RAS-SOS1 interaction” (Proc Natl Acad Sci U S A, 2019)

Experiments:
[1] = biological target: Serine/threonine-protein kinase PAK 2 (Homo sapiens) (UniProt Q13177); assay: Inhibition of PAK2 (unknown origin) assessed as residual activity at 1000 nM by KINOMEscan analysis relative to control
[2] = biological target: T1, Mitogen-activated protein kinase 12 (Homo sapiens) (UniProt P53778); assay: Inhibition of p38-gamma (unknown origin) assessed as residual activity at 1000 nM by KINOMEscan analysis relative to control
T1 sequence (whole entry): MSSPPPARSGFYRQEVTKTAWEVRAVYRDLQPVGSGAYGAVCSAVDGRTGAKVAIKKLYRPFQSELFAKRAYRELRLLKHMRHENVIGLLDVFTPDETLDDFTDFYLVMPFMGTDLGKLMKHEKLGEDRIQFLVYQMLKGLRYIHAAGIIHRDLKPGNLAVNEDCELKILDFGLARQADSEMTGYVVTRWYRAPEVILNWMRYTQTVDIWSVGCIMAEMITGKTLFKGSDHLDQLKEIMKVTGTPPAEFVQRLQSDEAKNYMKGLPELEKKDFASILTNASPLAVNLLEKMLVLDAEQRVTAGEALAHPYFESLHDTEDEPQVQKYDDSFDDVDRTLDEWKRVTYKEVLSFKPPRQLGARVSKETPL

[3] = biological target: ALK tyrosine kinase receptor (Homo sapiens) (UniProt Q9UM73); assay: Inhibition of ALK (unknown origin) assessed as residual activity at 1000 nM by KINOMEscan analysis relative to control
Sequence of ALK tyrosine kinase receptor (Homo sapiens) (Q9UM73 19-1620 limits assumed): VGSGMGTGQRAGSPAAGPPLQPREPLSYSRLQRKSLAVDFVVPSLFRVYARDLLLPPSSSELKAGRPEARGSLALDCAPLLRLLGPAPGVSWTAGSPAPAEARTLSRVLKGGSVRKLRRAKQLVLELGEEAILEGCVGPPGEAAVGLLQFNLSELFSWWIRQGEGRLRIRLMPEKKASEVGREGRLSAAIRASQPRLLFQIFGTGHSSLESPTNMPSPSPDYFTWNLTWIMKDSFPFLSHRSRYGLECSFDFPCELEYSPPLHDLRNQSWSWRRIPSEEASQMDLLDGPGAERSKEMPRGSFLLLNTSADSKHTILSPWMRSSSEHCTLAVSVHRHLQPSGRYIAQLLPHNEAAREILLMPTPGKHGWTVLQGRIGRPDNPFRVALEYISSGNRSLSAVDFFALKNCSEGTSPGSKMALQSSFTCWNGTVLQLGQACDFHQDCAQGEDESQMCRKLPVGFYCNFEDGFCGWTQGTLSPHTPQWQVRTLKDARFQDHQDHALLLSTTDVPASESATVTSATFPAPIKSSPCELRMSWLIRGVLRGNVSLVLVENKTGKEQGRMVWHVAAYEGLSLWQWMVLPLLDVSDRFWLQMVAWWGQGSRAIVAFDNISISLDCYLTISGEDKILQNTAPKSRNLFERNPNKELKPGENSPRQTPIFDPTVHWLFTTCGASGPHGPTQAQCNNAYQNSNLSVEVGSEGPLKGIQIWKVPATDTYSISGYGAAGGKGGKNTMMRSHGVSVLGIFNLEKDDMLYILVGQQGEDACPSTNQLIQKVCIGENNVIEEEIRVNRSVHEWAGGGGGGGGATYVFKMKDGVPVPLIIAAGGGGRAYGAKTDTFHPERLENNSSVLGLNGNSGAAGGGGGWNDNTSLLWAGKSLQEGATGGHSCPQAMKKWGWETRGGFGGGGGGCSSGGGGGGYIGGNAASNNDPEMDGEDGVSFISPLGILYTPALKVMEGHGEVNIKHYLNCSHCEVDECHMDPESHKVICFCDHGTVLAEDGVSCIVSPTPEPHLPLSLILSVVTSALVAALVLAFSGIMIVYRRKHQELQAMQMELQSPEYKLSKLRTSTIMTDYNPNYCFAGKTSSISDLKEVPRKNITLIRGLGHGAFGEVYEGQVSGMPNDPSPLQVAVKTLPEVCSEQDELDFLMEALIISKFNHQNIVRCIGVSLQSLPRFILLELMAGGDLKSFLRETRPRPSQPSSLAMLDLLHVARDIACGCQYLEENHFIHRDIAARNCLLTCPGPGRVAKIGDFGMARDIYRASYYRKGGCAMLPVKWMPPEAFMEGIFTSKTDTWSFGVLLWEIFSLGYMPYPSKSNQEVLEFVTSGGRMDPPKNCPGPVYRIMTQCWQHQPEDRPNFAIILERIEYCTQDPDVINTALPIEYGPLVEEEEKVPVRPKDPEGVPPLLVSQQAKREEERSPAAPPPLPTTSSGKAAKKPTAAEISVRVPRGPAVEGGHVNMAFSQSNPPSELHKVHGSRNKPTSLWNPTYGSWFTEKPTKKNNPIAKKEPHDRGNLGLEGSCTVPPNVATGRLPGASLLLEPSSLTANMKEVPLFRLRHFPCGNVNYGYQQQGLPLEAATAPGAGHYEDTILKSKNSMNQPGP

[4] = biological target: Serine/threonine-protein kinase 26 (Homo sapiens) (UniProt Q9P289); assay: Inhibition of MST4 (unknown origin) assessed as residual activity at 1000 nM by KINOMEscan analysis relative to control
Sequence of Serine/threonine-protein kinase 26 (Homo sapiens) (Q9P289 2-416 limits assumed): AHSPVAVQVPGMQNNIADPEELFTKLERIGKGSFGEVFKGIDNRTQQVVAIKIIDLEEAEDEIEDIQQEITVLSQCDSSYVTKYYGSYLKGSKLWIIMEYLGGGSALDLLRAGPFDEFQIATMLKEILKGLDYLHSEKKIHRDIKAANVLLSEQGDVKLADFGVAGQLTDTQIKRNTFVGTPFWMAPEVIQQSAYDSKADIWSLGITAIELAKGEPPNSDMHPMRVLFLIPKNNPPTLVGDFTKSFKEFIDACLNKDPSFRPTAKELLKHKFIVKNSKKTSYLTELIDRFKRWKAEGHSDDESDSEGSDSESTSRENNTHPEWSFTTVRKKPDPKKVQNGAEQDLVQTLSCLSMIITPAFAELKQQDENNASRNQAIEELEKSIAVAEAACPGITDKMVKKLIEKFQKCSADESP

[5] = system: Receptor-type tyrosine-protein kinase FLT3 (Homo sapiens), P36888 [R834Q]; assay: Inhibition of FLT3 R834Q mutant (unknown origin) assessed as residual activity at 1000 nM by KINOMEscan analysis relative to control
[6] = system: K562; assay: Antiproliferative activity against human K562 cells assessed as inhibition of cell viability incubated for 72 hrs by Cell Titer Glo assay; assay type: functional, cell-based; settings: K562, 72 h
In short: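 K-562 cells (wild-type KRAS, sourced from ATCC) were tested for antiproliferative response.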

[7] = biological target: Tyrosine-protein kinase ABL1 (Homo sapiens) (UniProt P00519); assay: Inhibition of phosphorylated ABL1 (unknown origin) assessed as residual activity at 1000 nM by KINOMEscan analysis relative to control
Sequence of Tyrosine-protein kinase ABL1 (Homo sapiens) (P00519 whole entry): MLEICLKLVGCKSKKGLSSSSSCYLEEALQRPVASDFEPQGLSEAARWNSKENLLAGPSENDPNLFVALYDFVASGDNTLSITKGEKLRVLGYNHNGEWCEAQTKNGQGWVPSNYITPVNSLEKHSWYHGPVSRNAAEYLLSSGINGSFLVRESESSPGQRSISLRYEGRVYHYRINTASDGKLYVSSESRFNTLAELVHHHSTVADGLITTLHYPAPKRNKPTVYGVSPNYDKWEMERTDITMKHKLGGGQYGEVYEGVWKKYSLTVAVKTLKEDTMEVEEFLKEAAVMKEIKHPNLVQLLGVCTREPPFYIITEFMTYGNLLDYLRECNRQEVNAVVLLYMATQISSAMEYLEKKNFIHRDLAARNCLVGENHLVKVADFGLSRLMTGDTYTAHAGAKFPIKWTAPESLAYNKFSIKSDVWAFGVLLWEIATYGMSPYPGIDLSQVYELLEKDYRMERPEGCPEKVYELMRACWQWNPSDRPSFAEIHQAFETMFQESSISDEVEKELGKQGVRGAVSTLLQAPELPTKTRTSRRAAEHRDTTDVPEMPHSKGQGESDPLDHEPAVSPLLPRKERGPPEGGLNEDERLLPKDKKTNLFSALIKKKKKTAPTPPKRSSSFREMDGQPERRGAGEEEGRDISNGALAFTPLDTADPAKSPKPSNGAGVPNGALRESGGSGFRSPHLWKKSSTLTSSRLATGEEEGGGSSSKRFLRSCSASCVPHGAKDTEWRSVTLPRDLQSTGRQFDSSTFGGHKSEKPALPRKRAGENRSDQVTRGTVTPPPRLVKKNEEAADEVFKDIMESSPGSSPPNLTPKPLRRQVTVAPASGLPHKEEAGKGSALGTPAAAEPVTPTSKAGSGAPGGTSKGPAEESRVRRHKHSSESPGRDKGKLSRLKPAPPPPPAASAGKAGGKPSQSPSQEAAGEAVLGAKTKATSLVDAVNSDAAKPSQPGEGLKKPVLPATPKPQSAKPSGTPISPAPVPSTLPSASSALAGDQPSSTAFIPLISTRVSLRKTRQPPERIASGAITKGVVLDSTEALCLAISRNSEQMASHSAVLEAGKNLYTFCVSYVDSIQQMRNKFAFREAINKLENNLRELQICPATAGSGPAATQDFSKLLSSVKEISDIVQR

[8] = system: Tyrosine-protein kinase ABL1 (Homo sapiens), P00519 [E255K]; assay: Inhibition of phosphorylated ABL1 E255K mutant (unknown origin) assessed as residual activity at 1000 nM by KINOMEscan analysis relative to control
Sequence of Tyrosine-protein kinase ABL1 (Homo sapiens), P00519 [E255K] (P00519 whole entry E255K): as the sequence (P00519 whole entry) above, with E255K counted along it

[9] = biological target: RAF proto-oncogene serine/threonine-protein kinase (Homo sapiens) (UniProt P04049); assay: Inhibition of RAF1 (unknown origin) assessed as residual activity at 1000 nM by KINOMEscan analysis relative to control
[10] = biological target: Cyclin-dependent kinase 7 (Homo sapiens) (UniProt P50613); assay: Inhibition of CDK7 (unknown origin) assessed as residual activity at 1000 nM by KINOMEscan analysis relative to control
Sequence of Cyclin-dependent kinase 7 (Homo sapiens) (P50613 whole entry, the tested form may be a part): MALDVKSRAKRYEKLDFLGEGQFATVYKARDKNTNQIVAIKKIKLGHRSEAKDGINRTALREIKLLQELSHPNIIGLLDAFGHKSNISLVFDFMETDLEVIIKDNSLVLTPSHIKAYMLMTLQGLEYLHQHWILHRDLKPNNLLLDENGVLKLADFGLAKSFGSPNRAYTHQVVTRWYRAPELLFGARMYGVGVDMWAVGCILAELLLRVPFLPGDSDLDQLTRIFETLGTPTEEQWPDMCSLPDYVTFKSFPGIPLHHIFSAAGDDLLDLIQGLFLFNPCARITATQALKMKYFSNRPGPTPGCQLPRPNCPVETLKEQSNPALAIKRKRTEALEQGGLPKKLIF

[11] = biological target: Ribosomal protein S6 kinase alpha-3 (Homo sapiens) (UniProt P51812); assay: Inhibition of C-terminal RSK2 kinetic domain 2 (unknown origin) assessed as residual activity at 1000 nM by KINOMEscan analysis relative to control
[12] = biological target: Serine/threonine-protein kinase 25 (Homo sapiens) (UniProt O00506); assay: Inhibition of YSK1 (unknown origin) assessed as residual activity at 1000 nM by KINOMEscan analysis relative to control
Sequence of Serine/threonine-protein kinase 25 (Homo sapiens) (O00506 whole entry, looked up): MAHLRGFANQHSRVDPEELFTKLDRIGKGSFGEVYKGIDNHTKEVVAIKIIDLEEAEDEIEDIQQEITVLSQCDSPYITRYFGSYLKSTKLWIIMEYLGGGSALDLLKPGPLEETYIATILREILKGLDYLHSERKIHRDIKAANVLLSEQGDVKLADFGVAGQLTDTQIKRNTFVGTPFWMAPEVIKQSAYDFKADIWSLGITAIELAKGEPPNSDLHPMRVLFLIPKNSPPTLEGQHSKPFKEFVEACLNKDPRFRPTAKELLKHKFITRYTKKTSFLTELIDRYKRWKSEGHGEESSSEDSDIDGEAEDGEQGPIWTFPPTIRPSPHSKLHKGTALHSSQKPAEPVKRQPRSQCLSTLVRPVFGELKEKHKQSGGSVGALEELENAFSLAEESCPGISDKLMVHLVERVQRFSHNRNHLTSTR

[13] = biological target: T2, Serine/threonine-protein kinase PLK4 (Homo sapiens) (UniProt O00444); assay: Inhibition of PLK4 (unknown origin) assessed as residual activity at 1000 nM by KINOMEscan analysis relative to control
T2 sequence (whole entry): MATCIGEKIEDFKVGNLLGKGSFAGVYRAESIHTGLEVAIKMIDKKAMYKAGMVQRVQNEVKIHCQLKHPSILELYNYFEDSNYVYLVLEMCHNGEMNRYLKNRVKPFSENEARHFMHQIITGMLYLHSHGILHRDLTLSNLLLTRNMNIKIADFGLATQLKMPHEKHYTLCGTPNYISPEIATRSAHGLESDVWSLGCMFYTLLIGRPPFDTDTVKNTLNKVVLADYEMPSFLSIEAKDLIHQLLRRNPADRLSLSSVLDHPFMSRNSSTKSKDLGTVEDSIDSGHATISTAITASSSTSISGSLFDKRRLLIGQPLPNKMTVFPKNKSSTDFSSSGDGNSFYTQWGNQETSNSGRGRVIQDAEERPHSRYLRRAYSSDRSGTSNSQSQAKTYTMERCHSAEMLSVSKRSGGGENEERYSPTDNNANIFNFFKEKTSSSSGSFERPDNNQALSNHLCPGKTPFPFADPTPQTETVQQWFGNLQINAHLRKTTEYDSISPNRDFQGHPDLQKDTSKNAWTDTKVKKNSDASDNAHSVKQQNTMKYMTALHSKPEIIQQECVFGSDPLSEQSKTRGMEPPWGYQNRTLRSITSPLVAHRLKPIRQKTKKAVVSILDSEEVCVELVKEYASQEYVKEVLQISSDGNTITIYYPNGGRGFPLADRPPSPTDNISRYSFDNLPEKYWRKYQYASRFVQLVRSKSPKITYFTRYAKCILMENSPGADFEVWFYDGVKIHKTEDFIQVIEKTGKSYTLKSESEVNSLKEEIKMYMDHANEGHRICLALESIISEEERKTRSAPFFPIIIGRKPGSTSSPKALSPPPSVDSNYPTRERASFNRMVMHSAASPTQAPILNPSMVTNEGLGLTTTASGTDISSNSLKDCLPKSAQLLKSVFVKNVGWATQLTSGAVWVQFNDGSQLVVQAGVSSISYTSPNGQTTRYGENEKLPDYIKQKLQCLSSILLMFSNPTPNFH

Sequence of Serine/threonine-protein kinase PAK 2 (Homo sapiens) (Q13177 whole entry): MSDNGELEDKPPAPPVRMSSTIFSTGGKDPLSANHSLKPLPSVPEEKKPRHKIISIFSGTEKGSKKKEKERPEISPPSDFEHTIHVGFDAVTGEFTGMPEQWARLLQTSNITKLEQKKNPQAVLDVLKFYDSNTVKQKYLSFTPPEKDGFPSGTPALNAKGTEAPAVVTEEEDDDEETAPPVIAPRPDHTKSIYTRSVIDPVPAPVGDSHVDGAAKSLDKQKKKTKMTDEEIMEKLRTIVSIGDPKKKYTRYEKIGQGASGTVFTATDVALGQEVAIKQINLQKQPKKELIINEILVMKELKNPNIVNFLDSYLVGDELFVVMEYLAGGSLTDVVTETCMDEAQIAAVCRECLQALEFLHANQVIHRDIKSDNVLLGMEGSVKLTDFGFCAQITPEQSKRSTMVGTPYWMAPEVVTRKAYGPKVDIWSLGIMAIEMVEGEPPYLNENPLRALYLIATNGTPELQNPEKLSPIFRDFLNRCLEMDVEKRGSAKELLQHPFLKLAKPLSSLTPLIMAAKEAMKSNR

| Compound | Activity [1] [%] | Activity [2] [%] | Activity [3] [%] | Activity [4] [%] | Activity [5] [%] | IC50 [6] [µM] | Activity [7] [%] | Activity [8] [%] | Activity [9] [%] | Activity [10] [%] | Activity [11] [%] | Activity [12] [%] | Activity [13] [%] |
| --- | --- | --- | --- | --- | --- | --- | --- | --- | --- | --- | --- | --- | --- |
| COc1cc2nc(C)nc(N[C@H](C)c3cccc(-c4cn[nH]c4)c3)c2cc1OC | 67 | 52 | 100 | 74 | 89 | 3.1 | 81 | 65 | 100 | 92 | 100 | 99 | 100 |
| CNCc1ccccc1-c1csc([C@@H](C)Nc2nc(C)nc3cc(OC)c(OC)cc23)c1 [BAY-293] | – | – | – | – | – | 1.09 | – | – | – | – | – | – | – |
| COc1cc2ncnc(N[C@H](C)c3cccc4ccccc34)c2cc1OC | 82 | 91 | 85 | 98 | 91 | – | 97 | 89 | 94 | 87 | 100 | 100 | 96 |
